Data as given in ChEMBL document CHEMBL1154876, “Synthesis and antimicrobial studies on novel sulfonamides containing 4-azidomethyl coumarin” (2010).
Converted amounts (≈) assume the structure as drawn.

Assays:
Type in all cases: functional
[1] = system: Enterococcus faecalis; test: Antibacterial activity against Streptococcus faecalis MTCC 3382 after 18 hrs by broth microdilution method; conditions: MTCC 3382, 18 h
[2] = system: Staphylococcus aureus; test: Antibacterial activity against Staphylococcus aureus MTCC 3160 after 18 hrs by broth microdilution method; conditions: MTCC 3160, 18 h
[3] = system: Bacillus subtilis; test: Antibacterial activity against Bacillus subtilis MTCC 297 after 18 hrs by broth microdilution method; conditions: MTCC 297, 18 h
[4] = system: Pseudomonas aeruginosa; test: Antibacterial activity against Pseudomonas aeruginosa MTCC 1034 after 18 hrs by broth microdilution method; conditions: MTCC 1034, 18 h
[5] = system: Klebsiella pneumoniae; test: Antibacterial activity against Klebsiella pneumoniae MTCC 3384 after 18 hrs by broth microdilution method; conditions: MTCC 3384, 18 h
[6] = system: Escherichia coli; test: Antibacterial activity against Escherichia coli MTCC 1089 after 18 hrs by broth microdilution method; conditions: MTCC 1089, 18 h
[7] = system: Candida albicans; test: Antifungal activity against Candida albicans after 48 to 72 hrs by broth microdilution method
Procedure, shortened: (§1)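 Test compounds were prepared as 10 mg/ml DMSO stocks and serially diluted twofold in Sabouraud's dextrose broth over 500, 250, 125, 62.5, 31.25, 16, 8, 4, 2 and 1, alongside fluconazole as reference. Plates were inoculated with 1–5 × 10⁴ cfu/ml and held at 25 °C for 48–72 h. The MIC was the lowest concentration showing no visible growth.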

[8] = system: Aspergillus fumigatus; test: Antifungal activity against Aspergillus fumigatus after 48 to 72 hrs by broth microdilution method; procedure, shortened: as §1
[9] = system: Aspergillus niger; test: Antifungal activity against Aspergillus niger after 48 to 72 hrs by broth microdilution method; procedure, shortened: as §1
[10] = system: Penicillium chrysogenum; test: Antifungal activity against Penicillium chrysogenum after 48 to 72 hrs by broth microdilution method; procedure, shortened: as §1
[11] = system: Mucor; test: Antifungal activity against Mucor fuscus after 48 to 72 hrs by broth micro dilution method; procedure, shortened: as §1
[12] = system: Fusarium oxysporum; test: Antifungal activity against Fusarium oxysporum after 48 to 72 hrs by broth microdilution method; procedure, shortened: as §1

| SMILES | MIC [1] [µg/mL] | MIC [2] [µg/mL] | MIC [3] [µg/mL] | MIC [4] [µg/mL] | MIC [5] [µg/mL] | MIC [6] [µg/mL] | MIC [7] [µg/mL] | MIC [8] [µg/mL] | MIC [9] [µg/mL] | MIC [10] [µg/mL] | MIC [11] [µg/mL] | MIC [12] [µg/mL] |
| --- | --- | --- | --- | --- | --- | --- | --- | --- | --- | --- | --- | --- |
| Cc1cc2oc(=O)cc(CN=[N+]=[N-])c2cc1S(=O)(=O)Nc1cc([N+](=O)[O-])ccc1Cl | 2 (≈ 4.45 µM) | 2 (≈ 4.45 µM) | 125 (≈ 278 µM) | 2 (≈ 4.45 µM) | 62.5 (≈ 139 µM) | > 500 | 4 (≈ 8.89 µM) | 2 (≈ 4.45 µM) | 8 (≈ 17.8 µM) | 125 (≈ 278 µM) | 62.5 (≈ 139 µM) | 1 (≈ 2.22 µM) |
| Cc1ccc(NS(=O)(=O)c2cc3c(CN=[N+]=[N-])cc(=O)oc3cc2C)c(C)c1 | 62.5 (≈ 157 µM) | 16 (≈ 40.2 µM) | 125 (≈ 314 µM) | 4 (≈ 10 µM) | 62.5 (≈ 157 µM) | > 500 | 8 (≈ 20.1 µM) | 16 (≈ 40.2 µM) | 4 (≈ 10 µM) | 31.2 (≈ 78.4 µM) | 16 (≈ 40.2 µM) | 1 (≈ 2.51 µM) |
| Cc1cc2oc(=O)cc(CN=[N+]=[N-])c2cc1S(=O)(=O)Nc1cccc2ccccc12 | 2 (≈ 4.76 µM) | 16 (≈ 38.1 µM) | > 500 | 8 (≈ 19 µM) | 1 (≈ 2.38 µM) | > 500 | 8 (≈ 19 µM) | 2 (≈ 4.76 µM) | 1 (≈ 2.38 µM) | 16 (≈ 38.1 µM) | 31.2 (≈ 74.3 µM) | 1 (≈ 2.38 µM) |
| COc1cccc(NS(=O)(=O)c2cc3c(CN=[N+]=[N-])cc(=O)oc3cc2C)c1 | 1 (≈ 2.5 µM) | 16 (≈ 40 µM) | > 500 | 1 (≈ 2.5 µM) | 2 (≈ 4.99 µM) | > 500 | 8 (≈ 20 µM) | 31.2 (≈ 78 µM) | 2 (≈ 4.99 µM) | 125 (≈ 312 µM) | 4 (≈ 9.99 µM) | 1 (≈ 2.5 µM) |
| Cc1cccc(NS(=O)(=O)c2cc3c(CN=[N+]=[N-])cc(=O)oc3cc2C)c1 | 250 (≈ 650 µM) | 16 (≈ 41.6 µM) | 16 (≈ 41.6 µM) | 2 (≈ 5.2 µM) | 4 (≈ 10.4 µM) | > 500 | 4 (≈ 10.4 µM) | 8 (≈ 20.8 µM) | 1 (≈ 2.6 µM) | 8 (≈ 20.8 µM) | 62.5 (≈ 163 µM) | 125 (≈ 325 µM) |
| Cc1cc2oc(=O)cc(CN=[N+]=[N-])c2cc1S(=O)(=O)Nc1c(C)cccc1C | > 500 | 125 (≈ 314 µM) | > 500 | 2 (≈ 5.02 µM) | 1 (≈ 2.51 µM) | > 500 | 8 (≈ 20.1 µM) | 2 (≈ 5.02 µM) | 8 (≈ 20.1 µM) | 31.2 (≈ 78.4 µM) | 16 (≈ 40.2 µM) | 1 (≈ 2.51 µM) |
| Cc1cc2oc(=O)cc(CN=[N+]=[N-])c2cc1S(=O)(=O)Nc1ccc(Br)cc1 | 1 (≈ 2.23 µM) | 16 (≈ 35.6 µM) | > 500 | 1 (≈ 2.23 µM) | 1 (≈ 2.23 µM) | > 500 | 125 (≈ 278 µM) | > 500 | > 500 | 16 (≈ 35.6 µM) | 250 (≈ 556 µM) | 1 (≈ 2.23 µM) |
| Cc1cc2oc(=O)cc(CN=[N+]=[N-])c2cc1S(=O)(=O)Nc1ccc([N+](=O)[O-])cc1 | 4 (≈ 9.63 µM) | 2 (≈ 4.81 µM) | 125 (≈ 301 µM) | 1 (≈ 2.41 µM) | 2 (≈ 4.81 µM) | 250 (≈ 602 µM) | 62.5 (≈ 150 µM) | 250 (≈ 602 µM) | 62.5 (≈ 150 µM) | 62.5 (≈ 150 µM) | 8 (≈ 19.3 µM) | 1 (≈ 2.41 µM) |
| Cc1cc2oc(=O)cc(CN=[N+]=[N-])c2cc1S(=O)(=O)Nc1ccc(Cl)cc1[N+](=O)[O-] | 4 (≈ 8.89 µM) | 4 (≈ 8.89 µM) | 250 (≈ 556 µM) | 8 (≈ 17.8 µM) | 16 (≈ 35.6 µM) | > 500 | 16 (≈ 35.6 µM) | > 500 | 62.5 (≈ 139 µM) | 125 (≈ 278 µM) | 8 (≈ 17.8 µM) | 1 (≈ 2.22 µM) |
| Cc1cc2oc(=O)cc(CN=[N+]=[N-])c2cc1S(=O)(=O)Nc1ccccc1[N+](=O)[O-] | 1 (≈ 2.41 µM) | 1 (≈ 2.41 µM) | 62.5 (≈ 150 µM) | 4 (≈ 9.63 µM) | 16 (≈ 38.5 µM) | > 500 | 250 (≈ 602 µM) | 8 (≈ 19.3 µM) | 8 (≈ 19.3 µM) | 4 (≈ 9.63 µM) | 8 (≈ 19.3 µM) | 1 (≈ 2.41 µM) |
| Cc1cc2oc(=O)cc(CN=[N+]=[N-])c2cc1S(=O)(=O)Nc1cccc(Cl)c1 | 8 (≈ 19.8 µM) | 1 (≈ 2.47 µM) | 16 (≈ 39.5 µM) | 1 (≈ 2.47 µM) | 4 (≈ 9.88 µM) | > 500 | > 500 | 16 (≈ 39.5 µM) | 31.2 (≈ 77.2 µM) | 2 (≈ 4.94 µM) | > 500 | 1 (≈ 2.47 µM) |
| Cc1cc2oc(=O)cc(CN=[N+]=[N-])c2cc1S(=O)(=O)Nc1cccc([N+](=O)[O-])c1 | 8 (≈ 19.3 µM) | 4 (≈ 9.63 µM) | 8 (≈ 19.3 µM) | 125 (≈ 301 µM) | 125 (≈ 301 µM) | 125 (≈ 301 µM) | 16 (≈ 38.5 µM) | 8 (≈ 19.3 µM) | 8 (≈ 19.3 µM) | 2 (≈ 4.81 µM) | 4 (≈ 9.63 µM) | 2 (≈ 4.81 µM) |
| Cc1cc2oc(=O)cc(CN=[N+]=[N-])c2cc1S(=O)(=O)Nc1ccc(Cl)c(Cl)c1 | 16 (≈ 36.4 µM) | 4 (≈ 9.11 µM) | 2 (≈ 4.55 µM) | 8 (≈ 18.2 µM) | 1 (≈ 2.28 µM) | > 500 | 16 (≈ 36.4 µM) | 31.2 (≈ 71.1 µM) | 16 (≈ 36.4 µM) | 2 (≈ 4.55 µM) | 31.2 (≈ 71.1 µM) | 1 (≈ 2.28 µM) |
